According to ChEMBL document CHEMBL4765333, “Novel NO-releasing scopoletin derivatives induce cell death via mitochondrial apoptosis pathway and cell cycle arrest” (Eur J Med Chem, 2020):
Activity calls are given as the source filed them. The calls are words filed in the database; no cut-off is given here.

What was measured:
MDA-MB-231 [1] = test: Induction of mitochondrial membrane potential depolarization in human MDA-MB-231 cells assessed as proportion of cells with hyperpolarized MMP at 1.5 uM incubated for 18 hrs by JC-1 staining based flow cytometry (reference value: 98.4%); type: functional
MDA-MB-231 [2] = test: Induction of mitochondrial membrane potential depolarization in human MDA-MB-231 cells assessed as proportion of cells with hyperpolarized MMP at 1 uM incubated for 18 hrs by JC-1 staining based flow cytometry (reference value: 98.4%); type: functional
MDA-MB-231 [3] = test: Induction of cell cycle arrest in human MDA-MB-231 cells assessed as accumulation at G2/M phase at 2 uM measured after 24 hrs by propidium iodide staining based flow cytometric method (reference value: 18.55%); type: functional
A549 = test: Anticancer activity against human A549 cells assessed as inhibition of cell proliferation measured after 48 hrs by MTT assay; type: functional, cell-based; conditions: A549, 48 h
Procedure, shortened: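 Cells seeded at ~5,000/well, grown 24 h to partial monolayer, then exposed 48 h at 37°C, 5% CO2 to 0.5, 1, 2, 4, 10 and 20 µM (DMSO ≤0.1%). MTT final 0.5 mg/ml for 4 h, formazan dissolved in DMSO, A570. Survival expressed as % of untreated control; IC50 from dose-response curves; three independent experiments.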

MDA-MB-231 [4] = test: Induction of intracellular reactive oxygen species generation in human MDA-MB-231 cells at 1 uM measured after 24 hrs by DCFH-DA staining based flow cytometry analysis relative to control; type: functional
Procedure, shortened: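 MDA-MB-231 cells at 2×10^5 cells/well, grown 24 h, exposed 24 h to compound (1, 1.5, 2 µM) or DMSO control. Cells then took up DCFH-DA for 30 min at 37°C in the dark, were PBS-washed, resuspended in serum-free medium and analysed by flow cytometry. Relative DCF level vs control; mean ± SD, n = 3.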

MDA-MB-231 [5] = test: Induction of apoptosis in human MDA-MB-231 cells assessed as necrotic cell at 1 uM after 24 hrs by Annexin V/propidium iodide staining based flow cytometric analysis (reference value: 0.019%); type: functional
Procedure, shortened: (§1)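 MDA-MB-231 cells (2×10^5/well) attached 24 h, then treated 24 h with 1, 1.5, 2 or 3 µM, DMSO as control. Cells harvested, PBS-washed, resuspended in binding buffer, stained with Annexin V and PI for 30 min at 37°C in the dark, and analysed by flow cytometry for quadrant percentages; three experiments.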

MDA-MB-231 [6] = test: Induction of reactive oxygen species production in human MDA-MB-231 cells at 2 uM preincubated with ROS scavenger, NAC for 2 hrs followed by incubation with compound for 24 hrs by DCFH-DA staining based flow cytometry analysis relative to control; type: functional
Procedure, shortened: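 MDA-MB-231 seeded at 2×10^5 cells/well, grown 24 h, pretreated with NAC (2.5 mM) for 2 h, then given 2 µM compound for 24 h. Cells loaded with DCFH-DA 30 min at 37°C in the dark, washed in PBS, resuspended in serum-free medium and read by flow cytometry; three independent experiments.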

MDA-MB-231 [7] = test: Induction of apoptosis in human MDA-MB-231 cells assessed as early apoptotic cells at 1.5 uM after 24 hrs by Annexin V/propidium iodide based flow cytometric analysis (reference value: 0.94%); type: functional; procedure, shortened: as §1
MDA-MB-231 [8] = test: Induction of apoptosis in human MDA-MB-231 cells assessed as late apoptotic cells at 3 uM after 24 hrs by Annexin V/propidium iodide based flow cytometric analysis (reference value: 0.038%); type: functional; procedure, shortened: as §1
MDA-MB-231 [9] = test: Inhibition of colony formation in human MDA-MB-231 cells at 0.25 uM incubated for 24 hrs followed by culturing in fresh medium for 10 days by crystal violet staining based assay; type: functional, cell-based
Procedure, shortened: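 MDA-MB-231 seeded at 1.5×10^3 cells/well, 24 h attachment, then 24 h exposure to compound (0.25, 0.5, 1 µM) or DMSO; fresh medium for a further 10 days. Fixed in 4% paraformaldehyde 0.5 h at 4°C, crystal violet stained, dye dissolved in DMSO and absorbance read at 590 nm; performed three times.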

MDA-MB-231 [10] = test: Induction of cell cycle arrest in human MDA-MB-231 cells assessed as accumulation at S phase at 1.5 uM measured after 24 hrs by propidium iodide staining based flow cytometric method (reference value: 36.25%); type: functional
MDA-MB-231 [11] = test: Induction of apoptosis in human MDA-MB-231 cells assessed as early apoptotic cells at 3 uM after 24 hrs by Annexin V/propidium iodide based flow cytometric analysis (reference value: 0.94%); type: functional; procedure, shortened: as §1
MDA-MB-231 [12] = test: Antiproliferative activity in human MDA-MB-231 cells assessed as inhibition of cell viability at 1.5 to 3 uM pretreated with 20 uM apoptosis inhibitor, Z-VAD-FMK followed by addition of compound and measured after 48 hrs by MTT assay; type: functional, cell-based; conditions: dose 1.5-3 µM
Procedure, shortened: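 MDA-MB-231 cells pretreated 1 h with necrostatin-1 (10 µM) or Z-VAD-FMK (20 µM), then exposed to compound at 1.5, 2 and 3 µM for another 48 h. Inhibition rates by MTT; inhibitors alone also tested 48 h for viability. Mean ± SD, n = 3.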

[13] = Induction of intracellular reactive oxygen species generation in human MDA-MB-231 cells assessed as proportion of FL1-H positive cells at 1 uM measured after 24 hrs by DCFH-DA staining based flow cytometry analysis (reference value: 47.8%); type: functional, MDA-MB-23
MDA-MB-231 [14] = test: Induction of cell cycle arrest in human MDA-MB-231 cells assessed as accumulation at G0/G1 phase at 1.5 uM measured after 24 hrs by propidium iodide staining based flow cytometric method (reference value: 45.71%); type: functional
MDA-MB-231 [15] = test: Antiproliferative activity against human MDA-MB-231 cells assessed as inhibition of cell proliferation rate at 4 uM pretreated with 40 uM NO scavenger, hemoglobin for 2 hrs followed by addition of compound and measured after 48 hrs by MTT assay; type: functional
Procedure, shortened: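 MDA-MB-231 cells pretreated 2 h with the NO scavenger hemoglobin (2.5, 5, 10, 20, 40 µM), then given compound at 4 µM for a further 48 h. Inhibition rate read by MTT assay; mean ± SD, n = 3.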

MDA-MB-23 = test: Induction of mitochondrial membrane potential depolarization in human MDA-MB-231 cells incubated for 18 hrs by JC-1 staining based flow cytometry; type: functional, cell-based; conditions: dose 1-2 µM
[16] = Prodrug release in human MDA-MB-231 cells assessed as increase in intracellular NO level at 25 uM measured after 2.5 hrs by total nitric oxide assay; type: ADME, cell-based; conditions: mda-mb-23, 2.5 h
Procedure, shortened: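 MDA-MB-231 (2×10^5 cells/well) cultured 24 h, then treated 2.5 h with compound at 25 µM or DMSO. Cells harvested, lysed in nitric oxide assay buffer 1 h on ice; lysate NO quantified with a total nitric oxide assay kit. Mean ± SD, n = 3.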

IC50 (A549): 4.18 µM | Drug metabolism [16]: Metabolite_Detected
Compound: COc1cc2cc(N)c(=O)oc2cc1OCCCOc1no[n+]([O-])c1S(=O)(=O)c1ccccc1
Activity (MDA-MB-231 [1]): 81.4% | Activity (MDA-MB-231 [2]): 93.2% | Activity (MDA-MB-231 [3]): 40.29% | fold change (FC) (MDA-MB-231 [4]): 1.31 | Activity (MDA-MB-231 [5]): 0.21% | fold change (FC) (MDA-MB-231 [6]): 1.09 | Activity (MDA-MB-231 [7]): 10.8% | Activity (MDA-MB-231 [8]): 20.5% | inhibition (MDA-MB-231 [9]): Active | Activity (MDA-MB-231 [10]): 22.92% | Activity (MDA-MB-231 [11]): 13.6% | Activity (MDA-MB-231 [12]): inactive | Activity [13]: 65% | Activity (MDA-MB-231 [14]): 41.85% | inhibition at 4 µM (MDA-MB-231 [15]): 39.5% | Activity (MDA-MB-23): Dose-dependent effect
